# Laboratory results as given in ChEMBL document CHEMBL5058577, “EUbOPEN Chemogenomics Library 2 (Multiplex)” (2022).
# System: Fibroblast
# Test: Multiplex assay against human fibroblast
# Type: toxicity, cell-based
# Summary of the method: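 Hoechst33342, BioTracker Green Microtubule Cytoskeleton Dye, MitoTracker Red and Annexin V Alexa Fluor 680 were added to live cells at seeding, and imaging on a CQ1 microscope at 37°C and 5% CO2 followed compound addition. Gating by CellPathfinder machine learning separated cells into Hoechst high-intensity objects or normal cells, then normal cells into healthy, pyknosed or fragmented nuclei, then pyknosed cells into mitotic or apoptotic. Per cents of healthy-nucleus cells are reported for the tubulin, mitochondrial-mass and membrane-permeability phenotypes.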
# [1] = 12 h, 1 µM, compound concentration 1 uM, replicate 1
# [2] = 12 h, 1 µM, compound concentration 1 uM, replicate 2
# [3] = 12 h, 10 µM, compound concentration 10 uM, replicate 1
# [4] = 12 h, 10 µM, compound concentration 10 uM, replicate 2
# [5] = 24 h, 1 µM, compound concentration 1 uM, replicate 1
# [6] = 24 h, 1 µM, compound concentration 1 uM, replicate 2
# [7] = 24 h, 10 µM, compound concentration 10 uM, replicate 1
# [8] = 24 h, 10 µM, compound concentration 10 uM, replicate 2
# [9] = 48 h, 1 µM, compound concentration 1 uM, replicate 1
# [10] = 48 h, 1 µM, compound concentration 1 uM, replicate 2
# [11] = 48 h, 10 µM, compound concentration 10 uM, replicate 1
# [12] = 48 h, 10 µM, compound concentration 10 uM, replicate 2
structure (smiles),measurement,setting,value
CC(C)(C)c1ccc(CSc2cnn(C(C)(C)C)c(=O)c2Cl)cc1 [PYRIDABEN],Population Apoptotic (%),[1],46%
same,Population Fragmented Nuclei (%),[1],15%
same,Population Healthy Nuclei (%),[1],66%
same,Population Hoechst High Intensity Objects (%),[1],1%
same,Population Membrane Permeable-Phenotype (%),[1],3%
same,Population Mitochondria Different-Phenotype (%),[1],1%
same,Population Mitotic Cells (%),[1],53%
same,Population Normal (%),[1],98%
same,Population Pyknosed Nuclei (%),[1],17%
same,Population Tubulin-Different-Phenotype (%),[1],28%
same,Total Cell Count,[1],148
same,Population Apoptotic (%),[2],44%
same,Population Fragmented Nuclei (%),[2],27%
same,Population Healthy Nuclei (%),[2],47%
same,Population Hoechst High Intensity Objects (%),[2],4%
same,Population Membrane Permeable-Phenotype (%),[2],12%
same,Population Mitochondria Different-Phenotype (%),[2],7%
same,Population Mitotic Cells (%),[2],55%
same,Population Normal (%),[2],95%
same,Population Pyknosed Nuclei (%),[2],25%
same,Population Tubulin-Different-Phenotype (%),[2],57%
same,Total Cell Count,[2],142
same,Population Apoptotic (%),[3],25%
same,Population Fragmented Nuclei (%),[3],11%
same,Population Healthy Nuclei (%),[3],68%
same,Population Hoechst High Intensity Objects (%),[3],4%
same,Population Membrane Permeable-Phenotype (%),[3],2%
same,Population Mitochondria Different-Phenotype (%),[3],5%
same,Population Mitotic Cells (%),[3],74%
same,Population Normal (%),[3],95%
same,Population Pyknosed Nuclei (%),[3],20%
same,Population Tubulin-Different-Phenotype (%),[3],35%
same,Total Cell Count,[3],139
same,Population Apoptotic (%),[4],47%
same,Population Fragmented Nuclei (%),[4],25%
same,Population Healthy Nuclei (%),[4],49%
same,Population Hoechst High Intensity Objects (%),[4],1%
same,Population Membrane Permeable-Phenotype (%),[4],12%
same,Population Mitochondria Different-Phenotype (%),[4],4%
same,Population Mitotic Cells (%),[4],52%
same,Population Normal (%),[4],98%
same,Population Pyknosed Nuclei (%),[4],25%
same,Population Tubulin-Different-Phenotype (%),[4],54%
same,Total Cell Count,[4],136
same,Population Apoptotic (%),[5],35%
same,Population Fragmented Nuclei (%),[5],17%
same,Population Healthy Nuclei (%),[5],71%
same,Population Hoechst High Intensity Objects (%),[5],0%
same,Population Membrane Permeable-Phenotype (%),[5],0%
same,Population Mitochondria Different-Phenotype (%),[5],2%
same,Population Mitotic Cells (%),[5],64%
same,Population Normal (%),[5],99%
same,Population Pyknosed Nuclei (%),[5],11%
same,Population Tubulin-Different-Phenotype (%),[5],20%
same,Total Cell Count,[5],148
same,Population Apoptotic (%),[6],36%
same,Population Fragmented Nuclei (%),[6],30%
same,Population Healthy Nuclei (%),[6],48%
same,Population Hoechst High Intensity Objects (%),[6],4%
same,Population Membrane Permeable-Phenotype (%),[6],7%
same,Population Mitochondria Different-Phenotype (%),[6],8%
same,Population Mitotic Cells (%),[6],63%
same,Population Normal (%),[6],95%
same,Population Pyknosed Nuclei (%),[6],21%
same,Population Tubulin-Different-Phenotype (%),[6],50%
same,Population Apoptotic (%),[7],56%
same,Population Fragmented Nuclei (%),[7],13%
same,Population Healthy Nuclei (%),[7],62%
same,Population Hoechst High Intensity Objects (%),[7],2%
same,Population Membrane Permeable-Phenotype (%),[7],1%
same,Population Mitochondria Different-Phenotype (%),[7],7%
same,Population Mitotic Cells (%),[7],43%
same,Population Normal (%),[7],97%
same,Population Pyknosed Nuclei (%),[7],23%
same,Population Tubulin-Different-Phenotype (%),[7],40%
same,Total Cell Count,[7],139
same,Population Apoptotic (%),[8],54%
same,Population Fragmented Nuclei (%),[8],28%
same,Population Healthy Nuclei (%),[8],48%
same,Population Hoechst High Intensity Objects (%),[8],0%
same,Population Membrane Permeable-Phenotype (%),[8],9%
same,Population Mitochondria Different-Phenotype (%),[8],9%
same,Population Mitotic Cells (%),[8],45%
same,Population Normal (%),[8],99%
same,Population Pyknosed Nuclei (%),[8],22%
same,Population Tubulin-Different-Phenotype (%),[8],53%
same,Total Cell Count,[8],136
same,Population Apoptotic (%),[9],50%
same,Population Fragmented Nuclei (%),[9],27%
same,Population Healthy Nuclei (%),[9],62%
same,Population Hoechst High Intensity Objects (%),[9],1%
same,Population Membrane Permeable-Phenotype (%),[9],0%
same,Population Mitochondria Different-Phenotype (%),[9],4%
same,Population Mitotic Cells (%),[9],50%
same,Population Normal (%),[9],98%
same,Population Pyknosed Nuclei (%),[9],9%
same,Population Tubulin-Different-Phenotype (%),[9],28%
same,Total Cell Count,[9],164
same,Population Apoptotic (%),[10],45%
same,Population Fragmented Nuclei (%),[10],43%
same,Population Healthy Nuclei (%),[10],41%
same,Population Hoechst High Intensity Objects (%),[10],4%
same,Population Membrane Permeable-Phenotype (%),[10],6%
same,Population Mitochondria Different-Phenotype (%),[10],15%
same,Population Mitotic Cells (%),[10],54%
same,Population Normal (%),[10],95%
same,Population Pyknosed Nuclei (%),[10],15%
same,Population Tubulin-Different-Phenotype (%),[10],63%
same,Total Cell Count,[10],153
same,Population Apoptotic (%),[11],72%
same,Population Fragmented Nuclei (%),[11],19%
same,Population Healthy Nuclei (%),[11],62%
same,Population Hoechst High Intensity Objects (%),[11],4%
same,Population Membrane Permeable-Phenotype (%),[11],0%
same,Population Mitochondria Different-Phenotype (%),[11],8%
same,Population Mitotic Cells (%),[11],28%
same,Population Normal (%),[11],95%
same,Population Pyknosed Nuclei (%),[11],18%
same,Population Tubulin-Different-Phenotype (%),[11],49%
same,Total Cell Count,[11],143
same,Population Apoptotic (%),[12],63%
same,Population Fragmented Nuclei (%),[12],36%
same,Population Healthy Nuclei (%),[12],48%
same,Population Hoechst High Intensity Objects (%),[12],5%
same,Population Membrane Permeable-Phenotype (%),[12],8%
same,Population Mitochondria Different-Phenotype (%),[12],10%
same,Population Mitotic Cells (%),[12],36%
same,Population Normal (%),[12],94%
same,Population Pyknosed Nuclei (%),[12],15%
same,Population Tubulin-Different-Phenotype (%),[12],58%
same,Total Cell Count,[12],131
